From PubChem BioAssay
T cruzi inh: blocks replication of Trypanosoma cruzi; AID 1885; T. cruzi beta-gal in NIH3T3, luminescence, 90 h; inhibition, % (no concentration beside the values); hit rate 1.4% among 300,000;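 active = mean inhibition across valid replicates above about 55%, limit read from the data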;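 also: signal also drops with host cell toxicity which is not excluded here; 0% = plate median of DMSO wells and 100% = zero luminescence signal; higher percent means less beta-gal luminescence so fewer parasites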
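Assay system: NIH/3T3 fibroblasts plus reporter T. cruzi. Amount: NIH/3T3 cells, 5,000 per well. Buffer or medium: DMEM, 2% fetal bovine serum. Doses: compound pinned at 50 nL/well, DMSO. Schedule: ≥90 h infection period, 3 h prior cell attachment. Signal: luminescent β-galactosidase signal after 60 min lysis. Read-out: parasite load inhibition, %.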
HIF act: HIF pathway transcriptional activation; activation, % at 7.5 µM (by protocol); hit rate 0.32% among 300,000; AID 1910; U2OS HRE-luciferase reporter, luminescence; normalized: DMSO 0%, desferrioxamine 100%;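 active = mean activation of at least 10% of the iron chelator positive control signal, with at least half of replicates also reaching 10%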
HSF1 inhib: HSF1 inhibition | AID 2098 | activity change, negative = inhibition, % at 7.5 µM (by protocol) | hit rate 0.77% among 300,000 | NIH3T3-HGL HSE-luciferase, MG132-induced, luminescence 8 h; stronger effect = lower value;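 active = more than half of replicate wells show activity change below -50%, luminescence cut by over half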;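 also: luciferase reports HSF-1 transcriptional activity via heat shock element; 0% = median of DMSO wells and -100% = zero luminescence signal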
Calb FLC: C. albicans growth modulation with fluconazole | C. albicans CaCi-2 + fluconazole, Alamar Blue growth, 48 h | growth inhibition, % (test concentration not listed) | hit rate 0.57% among 300,000 | AID 1979;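 active = growth inhibition above about 58% in most replicates, limit read from the data, passing the limit was not always enough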;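 also: all wells also contain fluconazole at 8 µg/ml as a sub-toxic cotreatment; 0% = median of DMSO wells and 100% = median of geldanamycin control wells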
HSF-1 act: increases HSF-1 driven luciferase reporter signal | NIH3T3-HGL HSF-1 luciferase reporter, MG132, 8 h; 100% = twice DMSO control signal | activation, % at 9 µM | hit rate 1.7% among 300,000 | AID 504408;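 active = mean replicate activation of at least 50% with a set share of replicates each reaching 50%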;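 also: 0% = median of the neutral control wells and 100% = twice that signal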
Starred values were filed as active, the others as inactive. Compounds with a hit are over-represented: about 4.4% of the library has one in this group of screens.

Results for O=C(Nc1ccccc1)c1nnn(Cc2ccccc2)c1NC(=O)C(F)(F)F ?
T cruzi inh: -4; HIF act: 3; HSF1 inhib: 4; Calb FLC: inconclusive; HSF-1 act: 23

What do the screens show for `CCn1c(SCc2nc3ccccc3s2)nnc1-c1ccccc1`?
T cruzi inh: 6; HIF act: 2; HSF1 inhib: 22; Calb FLC: -2; HSF-1 act: 21

What do the screens show for `C/C(N)=C(/C#N)C(=O)COC(=O)c1ccccc1Oc1ccccc1`?
T cruzi inh: -8; HIF act: 0; HSF1 inhib: -1; Calb FLC: 26; HSF-1 act: -6

How did CCCCC(=O)NC(c1ccco1)c1cc(Cl)c2cccnc2c1O (stereo not given) do in these assays?
T cruzi inh: 63*; HIF act: 0; HSF1 inhib: -34; Calb FLC: 112*; HSF-1 act: -40

What do the screens show for `CCn1c(CC(=O)Nc2ccc(F)cc2)nnc1SCC(=O)N1CCOCC1`?
T cruzi inh: -4; HIF act: -1; HSF1 inhib: 2; Calb FLC: 4; HSF-1 act: 9

How did N#Cc1ccccc1S(=O)(=O)N1CCN(c2cnccn2)CC1 do in these assays?
T cruzi inh: -12; HIF act: 68*; HSF1 inhib: -9; Calb FLC: 12; HSF-1 act: -10

How did Cc1ccc(CN2CCN(C(=O)CCC(=O)Nc3nnc(C(C)C)s3)CC2)c(C)c1 do in these assays?
T cruzi inh: 39; HIF act: 0; HSF1 inhib: -1; Calb FLC: 9; HSF-1 act: -6

Results for CC1=CC(c2ccc(Cl)cc2)n2nc(NC(=O)CCC(=O)O)nc2N1 (stereo not given) ?
T cruzi inh: 14; HIF act: 0; HSF1 inhib: -3; Calb FLC: 6; HSF-1 act: -3

What do the screens show for `CCc1ccc(C2c3[nH]c4ccccc4c3CCN2C(=O)CN2CCN(CC)CC2)cc1` (stereo not given)?
T cruzi inh: 40; HIF act: 0; HSF1 inhib: -2; Calb FLC: -10; HSF-1 act: 6

What do the screens show for `O=[N+]([O-])c1ccc2c(OCc3nnc(-c4ccccc4Br)o3)ncnc2c1`?
T cruzi inh: 71*; HIF act: 1; HSF1 inhib: 15; Calb FLC: 8; HSF-1 act: 29

How did Cc1nc(C(=O)NCCC(C)C)sc1C1(C)CC(c2ccccc2)=NO1 (stereo not given) do in these assays?
T cruzi inh: 0; HIF act: 0; HSF1 inhib: 5; Calb FLC: 2; HSF-1 act: 15

What do the screens show for `COCCNC(=O)C(c1ccncc1)N(C(=O)c1sc(C)nc1C)c1cccc(C)c1` (stereo not given)?
T cruzi inh: 2; HIF act: 2; HSF1 inhib: 32; Calb FLC: -8; HSF-1 act: 75*

How did O=c1ccc(N=Nc2ccccc2)ccc1O do in these assays?
T cruzi inh: -11; HIF act: 1; HSF1 inhib: -9; Calb FLC: 101*; HSF-1 act: -5

What do the screens show for `Cc1ccc(NC(=O)CC2NCCNC2=O)cc1Cl` (stereo not given)?
T cruzi inh: 0; HIF act: 1; HSF1 inhib: 2; Calb FLC: 120*; HSF-1 act: -1

What do the screens show for `O=C(Nc1ccc(C(=O)N2CCOCC2)cc1)c1cccc([N+](=O)[O-])c1`?
T cruzi inh: -2; HIF act: -1; HSF1 inhib: 5; Calb FLC: -9; HSF-1 act: -12

How did O=S(=O)(c1cccc2cccnc12)N1CCCCC1 do in these assays?
T cruzi inh: -12; HIF act: -1; HSF1 inhib: -2; Calb FLC: 22; HSF-1 act: -12

Results for Cc1nc(NCCc2cnc[nH]2)c2oc3ccccc3c2n1 ?
T cruzi inh: 71*; HIF act: 0; HSF1 inhib: -4; Calb FLC: 2; HSF-1 act: -9

How did CCOC(=O)c1snc(C(=O)NC2CCCCC2)c1N do in these assays?
T cruzi inh: -21; HIF act: 3; HSF1 inhib: 32; Calb FLC: -20; HSF-1 act: 61*

How did O=c1cc(O)c2c(=O)n(Cc3ccccc3)c3ccccc3c2o1 do in these assays?
T cruzi inh: 13; HIF act: 0; HSF1 inhib: -6; Calb FLC: inconclusive; HSF-1 act: -13

Results for CC(=O)NCC1=C(NC(C)=O)C2CC1C(C)(C)C2C (stereo not given) ?
T cruzi inh: 2; HIF act: 0; HSF1 inhib: -53*; Calb FLC: -2; HSF-1 act: -65

What do the screens show for `O=C(NCc1ccco1)/C(=C\C=C\c1ccccc1)NC(=O)c1ccccc1Br`?
T cruzi inh: 21; HIF act: 0; HSF1 inhib: 11; Calb FLC: -14; HSF-1 act: 20

Results for CCN(C(=O)COC(=O)C1CCN(S(=O)(=O)c2ccc3c(c2)OCCO3)CC1)C1CCCCC1 ?
T cruzi inh: 10; HIF act: 1; HSF1 inhib: 1; Calb FLC: 0; HSF-1 act: 5

What do the screens show for `Cc1cc(C(=O)CSc2nc3ccccc3o2)c(C)n1C1CC1`?
T cruzi inh: 5; HIF act: 5; HSF1 inhib: 18; Calb FLC: 9; HSF-1 act: 63*

What do the screens show for `Cn1c(=O)n(Cc2ccc(Br)cc2)c2ccccc21`?
T cruzi inh: 9; HIF act: -1; HSF1 inhib: 16; Calb FLC: -2; HSF-1 act: 47

How did COc1ccc(NC(=O)CSc2nc3c(c(=O)[nH]2)CCC3)cc1OC do in these assays?
T cruzi inh: -11; HIF act: 12*; HSF1 inhib: 8; Calb FLC: -4; HSF-1 act: 21

What do the screens show for `Cc1nn(Cc2cccc(Oc3ccccc3)c2)c(C)c1NC(=O)NC12CC3CC(CC(C3)C1)C2`?
T cruzi inh: 57*; HIF act: -1; HSF1 inhib: 7; Calb FLC: -5; HSF-1 act: 31

How did CC(C)(C)C(=O)N/C(N)=N/c1nc2ccccc2o1 do in these assays?
T cruzi inh: -7; HIF act: 2; HSF1 inhib: 15; Calb FLC: -7; HSF-1 act: 52*

Results for CN1CCN(C2Cc3ccc(F)cc3Sc3cc(F)c(Cl)cc32)CC1 (stereo not given) ?
T cruzi inh: 51; HIF act: 39*; HSF1 inhib: 1; Calb FLC: 42; HSF-1 act: 1

How did CCOC(=O)/C(C#N)=C/c1cc(C)n(-c2ccccc2)c1C do in these assays?
T cruzi inh: 32; HIF act: 0; HSF1 inhib: -70*; Calb FLC: 28; HSF-1 act: -74

What do the screens show for `CCOC(=O)C1CCN(C(=O)COc2ccc(Br)cc2Br)CC1`?
T cruzi inh: -4; HIF act: 0; HSF1 inhib: 18; Calb FLC: 16; HSF-1 act: 24
